Sampled rows, rich in hits. Any-hit rate of the full collection: about 1.5%.
MITF act – activators of MITF-driven TRPM1 promoter activity in SK-MEL-5 cells; hit rate 0.75% among 300,000; AID 588334; SK-MEL-5 TRPM1-promoter luciferase, 24 h; % of positive control, neutral wells = 0; activation, % at 12.5 µM;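 active means mean activation of at least 80% with every replicate also reaching 80%; inconclusive means mean reaches 80% but some replicate falls short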
Cneo AK release – Cryptococcus neoformans lysis via adenylate kinase release. hit rate 0.2% among 360,000. C. neoformans lysis, adenylate kinase release luminescence, 4 h; normalised: neutral wells 0, clomiphene wells 100. lysis activity, % at 15 µM;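 active means mean lysis activity across replicates of at least 80%, whatever share of replicates individually reach that level; inactive means mean lysis activity below 80%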
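Material – Cryptococcus neoformans yeast cells · Quantity – 5 × 10^6 yeast cells/mL · Buffer or medium – YPD medium · Compound – single dose · Timing – 4 h static compound exposure, 37 °C, read 1 h post-reagent · Signal – adenylate kinase release luminescence · Read-out basis – lysis from increased AK signal · Benchmarks – Clomiphene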
PGC1a acetyl inh – PGC1a acetylation modulation, inhibitor mode; U2OS PGC1a acetylation, AlphaScreen anti-acetyl-lysine; with virally co-expressed GCN5 acetyltransferase; inhibition, % at 15.6 µM; hit rate 0.17% among 350,000;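 active means every replicate shows inhibition of at least 40%; inconclusive means mean inhibition at least 40% but some replicate below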
Wnt act – activates Wnt/beta-catenin signaling in a reporter cell assay; activator, plate reader; activation, % at 9.35 µM; hit rate 1.2% among 300,000; in the data active means activation above about 30%, passing the limit was not always enough; inconclusive means no clear call, values can overlap the other calls
Large screens that a line does not name were inactive.

N#C/C(C(=O)N1CCOCC1)=C1/SC(Cc2ccccc2Cl)C(=O)N1c1ccccc1 (configuration not stated)	Wnt act 34.7 (no result: Cneo AK release, PGC1a acetyl inh)
Cc1cccc(NC(=O)c2cccc([N+](=O)[O-])c2O)c1C	Wnt act 49.0 (no result: Cneo AK release, PGC1a acetyl inh)
CCCCC(=O)Nc1cc(C(=O)NCCc2ccccc2)ccc1Cl	MITF act 126 (no result: Wnt act)
COc1ccc(-c2nnc(-c3ccc(F)cc3)o2)cc1	Wnt act 36 (no result: Cneo AK release, PGC1a acetyl inh)
C[C@@H]1CN([C@H](C)CO)S(=O)(=O)c2ccc(C3=CCCCC3)cc2O[C@H]1CN(C)Cc1ccccc1	PGC1a acetyl inh 43 (no result: MITF act, Cneo AK release, Wnt act)
COc1cccc2sc(Nc3nnc(-c4cccs4)o3)nc12	Wnt act 59 (no result: MITF act)
CCc1ccc(C(=O)CCC(=O)Nc2ccc(OC)c(S(=O)(=O)N3CCCCC3)c2)cc1	Wnt act 56
CCOC(=O)c1snc(C(=O)NC2CCCCC2)c1N	MITF act 84.1
CO[C@H]1CN(C)C(=O)c2cc(NC(=O)Nc3ccccc3F)ccc2OC[C@H](C)NC[C@@H]1C	none (no result: MITF act, Wnt act)
CO[C@H]1CN(C)C(=O)c2ccc(NC(=O)Nc3cccc(F)c3)cc2OC[C@@H](C)N(C(C)=O)C[C@H]1C	none (no result: MITF act, Wnt act)
O=c1c2ccccc2nc(-c2ccco2)n1Cc1ccccc1	MITF act 96 (no result: Wnt act)
CCCN(C)C[C@H]1Oc2cc(C#CCC3CCCC3)ccc2S(=O)(=O)N([C@H](C)CO)C[C@@H]1C	none (no result: MITF act, Wnt act)
C[C@H](CO)N1C[C@H](C)[C@@H](CN(C)CC2CCCC2)Oc2ncc(-c3ccc(F)cc3)cc2C1=O	none (no result: MITF act, Wnt act)
Cc1cc(C(=O)N/N=C/c2cccs2)n[nH]1	none
COc1ccc(-n2nc([N+](=O)[O-])c(=NCc3cccnc3)n2O)cc1	none
Cc1ccc(-c2nc(Nc3ccccc3)n[nH]2)cc1	Wnt act 44.6
C[C@H](CO)N1C[C@H](C)[C@@H](CN(C)S(=O)(=O)c2cccs2)Oc2c(NS(=O)(=O)c3cn(C)cn3)cccc2C1=O	Wnt act 47
COc1ccccc1OCC(=O)Nc1sc2c(c1C(N)=O)CCC2	MITF act 88.8
Cc1ccc(SCC(=O)Nc2ccc(N3CCN(C)CC3)c(F)c2)cc1	Wnt act 40.1 (no result: MITF act)
CCCN1C[C@@H](C)[C@H](OC)CN(C)C(=O)c2ccc(NC(=O)c3cccc(F)c3)cc2OC[C@@H]1C	Cneo AK release 115 (no result: MITF act, Wnt act)
Cc1cccc(/C=N/NC(=O)CN2CCCCCCC2)c1	none (no result: PGC1a acetyl inh)
COc1ccc(C(CC(=O)Nc2ncccc2C)N2Cc3ccccc3C2=O)cc1 (configuration not stated)	none
O=C(COC(=O)c1ccc[nH]c1=O)NCCc1ccc(Cl)cc1Cl	Wnt act 50
C[C@H](CO)N1C[C@H](C)[C@@H](CN(C)C)Oc2ncc(-c3cccnc3)cc2C1=O	none (no result: MITF act, Wnt act)
O=C(Nc1ccc(C(F)(F)F)cc1)N[C@@H]1CC[C@H](CC(=O)N2CCCCC2)O[C@@H]1CO	none (no result: MITF act, Wnt act)
COc1ccc(S(=O)(=O)N(C)C[C@H]2Oc3c(NC(=O)Nc4ccc(C(F)(F)F)cc4)cccc3C(=O)N([C@@H](C)CO)C[C@H]2C)cc1	none (no result: MITF act, Wnt act)
COC(=O)c1ccc(NC(=O)C2CC3CCC2C3)cc1 (configuration not stated)	MITF act 98.3
CCOC(=O)C1CN(S(=O)(=O)c2ccccc2)c2cc(S(=O)(=O)CC)ccc2O1 (configuration not stated)	PGC1a acetyl inh 50
COc1cccc(Nc2nc3ccc(OC)cc3s2)c1	MITF act 115 (no result: Cneo AK release)
COc1ccc(NC(=O)N(C)C[C@@H]2Oc3ncccc3C(=O)N([C@H](C)CO)C[C@@H]2C)cc1	none (no result: MITF act, Wnt act)
O=c1[nH]c2ccccc2nc1-c1ccc(Cl)cc1	Wnt act 50.9 (no result: MITF act, PGC1a acetyl inh)
COC(=O)c1ccc(N2CCC(C)CC2)c(N)c1	none (no result: Cneo AK release, PGC1a acetyl inh, Wnt act)
C[C@@H]1CN([C@H](C)CO)C(=O)c2cc(NC(=O)Nc3cccc4ccccc34)ccc2O[C@@H](C)CCCCO[C@@H]1CN(C)Cc1ccc2c(c1)OCO2	Cneo AK release 84 (no result: MITF act, Wnt act)
CC=Cc1ccc2n(c1=O)C[C@@H]1[C@@H](CO)[C@H](C(=O)NCc3ccc4c(c3)OCO4)[C@H]2N1C(=O)C1CC1 (mixture of isomers)	Cneo AK release 101 (no result: MITF act, Wnt act)
CC1CCN(c2ccc3c(c2)S(=O)(=O)c2ccccc2C3=O)CC1	MITF act 85.6, Wnt act 52.2
CCS(=O)(=O)NCC[C@@H]1CC[C@@H](NC(=O)C2CCC2)[C@H](CO)O1	none (no result: MITF act, Wnt act)
CC(C)(C)C(=O)O/N=C(\N)c1ccc(-c2csnn2)cc1	MITF act 106.4, Wnt act 53.2
COc1ccc(-c2nnc(SCC#N)o2)cc1	none
CCOC(=O)C1CN(S(=O)(=O)c2ccc(Cl)cc2)c2cc(S(=O)(=O)CC)ccc2O1 (configuration not stated)	none (no result: Cneo AK release)
Clc1ccc(SCc2nc3ccccc3[nH]2)cc1	MITF act 119.3 (no result: Wnt act)
Cn1cc(Br)c(C(=O)Nc2sc3c(c2C(N)=O)CCCC3)n1	MITF act 85.1
O=C(Nc1nc2ccsc2c(=O)s1)c1ccc(F)cc1Cl	Wnt act 52 (no result: MITF act)
C[C@@H]1CN([C@H](C)CO)C(=O)c2cc(NC(=O)Nc3ccc(F)cc3)ccc2O[C@H]1CN(C)Cc1ccc(C(=O)O)cc1	none (no result: MITF act, Wnt act)
C[C@@H]1CCCCO[C@H](CN(C)C(=O)c2ccccc2)[C@@H](C)CN([C@@H](C)CO)C(=O)c2cc(NC(=O)c3ccccc3)ccc2O1	Cneo AK release 96 (no result: MITF act, Wnt act)
CCCC#Cc1cnc2c(c1)C(=O)N([C@H](C)CO)C[C@H](C)[C@H](CN(C)C(=O)C1CCOCC1)O2	none (no result: MITF act, Wnt act)
C[C@H](CO)N1C[C@H](C)[C@@H](CN(C)C(=O)Cc2ccccc2)OCCCC[C@H](C)Oc2ccc(N(C)C)cc2C1=O	none (no result: MITF act, Wnt act)
COc1ccc(NC(=O)Nc2ccc3c(c2)C(=O)N([C@H](C)CO)C[C@@H](C)[C@H](CN(C)S(=O)(=O)c2cn(C)cn2)OCCCC[C@H](C)O3)cc1	none (no result: MITF act, Wnt act)
COc1ccc2nc(SCC(=O)C(C)(C)C)[nH]c2c1	Wnt act 41.1 (no result: Cneo AK release)
CCCNC(=O)N(C)C[C@@H]1Oc2ncc(C#CC3CCCCC3)cc2C(=O)N([C@H](C)CO)C[C@H]1C	none (no result: MITF act, Wnt act)
CCOc1ccc2oc(C(=O)Nc3ccc4c(c3)OCO4)c(C)c2c1	MITF act 90
C[C@@H]1CCCCO[C@@H](CN(C)Cc2ccc(C(F)(F)F)cc2)[C@H](C)CN([C@H](C)CO)C(=O)c2cc(N(C)C)ccc2O1	none (no result: MITF act, Wnt act)
CCCNC(=O)N1CCC2(CC1)CN(C(=O)Nc1ccc(F)cc1)[C@@H](CO)c1[nH]c3cc(OC)ccc3c12	none (no result: MITF act, Cneo AK release, Wnt act)
O=C(Nc1nc2ccc([N+](=O)[O-])cc2s1)c1ccco1	Wnt act 52 (no result: MITF act, Cneo AK release, PGC1a acetyl inh)
CC(=O)N1[C@H](CO)[C@@H](c2ccc(-c3ccccc3)cc2)[C@@H]1CNC(=O)C1CC1	none (no result: MITF act, Wnt act)
O=C(Nc1ccc2c(c1)OCO2)c1ccc(CO)cc1	Wnt act 48
O=C(Nc1ccccc1)C1=C[C@H](c2ccccc2)C[C@H](OCCCCO)O1	Wnt act 33
C[C@H]1CN([C@@H](C)CO)C(=O)c2cccc(N(C)C)c2O[C@H]1CN(C)C(=O)Nc1ccccc1	none (no result: MITF act, Wnt act)
C[C@H]1CN([C@@H](C)CO)C(=O)c2cc(-c3cncnc3)cnc2O[C@H]1CN(C)C(=O)c1ccccc1F	Cneo AK release 90.1 (no result: MITF act, Wnt act)
C#CCN(C[C@@H]1[C@@H](OC(=O)NCC2CCCCC2)[C@@H](OC(=O)NCC2CCCCC2)Cn2c(=O)ccc(=O)n21)S(=O)(=O)c1ccc(C)cc1	PGC1a acetyl inh 91 (no result: MITF act)
N#C/C(=C/c1ccc(N2CCCCC2)cc1)c1cccc(F)c1	Wnt act 33.4 (no result: PGC1a acetyl inh)
COc1ncccc1-c1nnn(-c2ccc(C)cc2)n1	Wnt act 39.3
COc1ccc(Nc2nc3ccccc3s2)cc1	none (no result: Cneo AK release, Wnt act)
CO[C@H]1CN(C)C(=O)c2cc(NC(=O)Nc3cccc(F)c3)ccc2OC[C@H](C)N(C)C[C@H]1C	Cneo AK release 103 (no result: MITF act, Wnt act)
COc1ccc([N+](=O)[O-])c(S(=O)(=O)c2ccc(Cl)cc2)n1	PGC1a acetyl inh 45 (no result: MITF act)
COc1ccccc1C(=O)Nc1nnc(-c2ccccc2)s1	none (no result: MITF act)
CC(=O)Nc1ccc(C(=O)Nc2ccc3c(c2)OCO3)cc1	none (no result: MITF act, PGC1a acetyl inh, Wnt act)

From PubChem
